These results are taken from ChEMBL document CHEMBL5104156, “Development of subtype-selective covalent ligands for the adenosine A2B receptor by tuning the reactive group” (RSC Med Chem, 2022).

pKi: −log10 of the molar value. The source made the active and inactive calls. The calls are words filed in the database; no cut-off is given here.

Holding throughout (assay type): cell membranes
Assay [1] deals with Adenosine receptor A2a (Homo sapiens) (UniProt P29274). The assay can be described thus: Displacement of [3H]ZM241385 from human adenosine A2A receptor expressed in HEK293 cell membrane at 1 uM preincubated for 4 hrs followed by [3H]ZM241385 addition and measured after 0.5 hrs by radioligand displacement assay. Conditions: time 4.5 hrs.
Sequence of Adenosine receptor A2a (Homo sapiens) (P29274 whole entry): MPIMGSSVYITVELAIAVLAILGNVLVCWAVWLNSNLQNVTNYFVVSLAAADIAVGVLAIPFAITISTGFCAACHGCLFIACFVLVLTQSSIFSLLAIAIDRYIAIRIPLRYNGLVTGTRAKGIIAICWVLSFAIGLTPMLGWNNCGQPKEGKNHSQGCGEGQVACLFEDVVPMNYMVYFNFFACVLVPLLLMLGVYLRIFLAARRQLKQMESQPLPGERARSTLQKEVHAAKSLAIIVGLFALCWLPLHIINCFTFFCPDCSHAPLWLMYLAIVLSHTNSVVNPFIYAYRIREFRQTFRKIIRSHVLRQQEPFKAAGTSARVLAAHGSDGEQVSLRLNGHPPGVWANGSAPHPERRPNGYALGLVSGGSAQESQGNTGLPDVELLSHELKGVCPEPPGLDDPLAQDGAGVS
Assay [2] has as its target T1, Adenosine receptor A2b (Homo sapiens) (UniProt P29275).
T1 sequence (whole entry): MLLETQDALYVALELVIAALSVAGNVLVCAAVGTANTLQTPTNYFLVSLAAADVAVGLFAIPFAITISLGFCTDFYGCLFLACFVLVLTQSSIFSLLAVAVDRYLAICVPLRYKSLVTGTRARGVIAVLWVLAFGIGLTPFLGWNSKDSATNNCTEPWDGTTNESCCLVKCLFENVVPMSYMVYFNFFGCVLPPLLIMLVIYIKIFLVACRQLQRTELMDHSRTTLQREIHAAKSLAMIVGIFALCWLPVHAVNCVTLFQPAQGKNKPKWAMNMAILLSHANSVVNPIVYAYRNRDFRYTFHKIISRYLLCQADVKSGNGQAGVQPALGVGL
The assay can be described thus: Ratio of Ki for displacement of [3H]PSB-603 from human adenosine A2B receptor expressed in CHO cell membrane to Ki for displacement of [3H]PSB-603 from human adenosine A2B receptor expressed in CHO cell membrane preincubated for 4hrs. The essentials:
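CHO-spap-hA2BAR membranes (30 µg protein) in 50 mM Tris-HCl pH 7.4 with 0.1% CHAPS. Nonspecific binding was set with 10 µM ZM241385. Filtration was followed by scintillation counting.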

Assay [3] has as its target T2, Adenosine receptor A3 (Homo sapiens) (UniProt P0DMS8).
T2 sequence (whole entry): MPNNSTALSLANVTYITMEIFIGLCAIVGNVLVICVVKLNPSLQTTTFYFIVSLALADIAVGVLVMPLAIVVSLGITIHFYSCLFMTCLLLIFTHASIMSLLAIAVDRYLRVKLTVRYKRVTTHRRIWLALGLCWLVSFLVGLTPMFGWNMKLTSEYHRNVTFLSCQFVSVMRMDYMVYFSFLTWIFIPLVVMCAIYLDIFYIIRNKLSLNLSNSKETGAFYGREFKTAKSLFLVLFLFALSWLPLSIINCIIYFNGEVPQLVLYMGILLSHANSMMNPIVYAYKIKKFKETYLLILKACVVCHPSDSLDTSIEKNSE
The assay can be described thus: Displacement of [3H]PSB-11 from human adenosine A3 receptor expressed in CHO cell membrane at 1 uM and measured after 0.5 hrs by radioligand displacement assay. (In general: Displacement assays read how much labelled ligand stays bound in the presence of the test substance.)

In assay [4] the target is T3, Adenosine receptor A2b (Homo sapiens, UniProt P29275).
T3 sequence (P29275 whole entry): T1 sequence (whole entry)
Description: Displacement of [3H]PSB-603 from human adenosine A2B receptor expressed in CHO cell membrane preincubated for 4 hrs followed by [3H]PSB-603 addition and measured after 0.5 hrs by radioligand displacement assay.

In assay [5] the target is T4, Adenosine receptor A1 (Homo sapiens) (UniProt P30542).
T4 sequence (whole entry): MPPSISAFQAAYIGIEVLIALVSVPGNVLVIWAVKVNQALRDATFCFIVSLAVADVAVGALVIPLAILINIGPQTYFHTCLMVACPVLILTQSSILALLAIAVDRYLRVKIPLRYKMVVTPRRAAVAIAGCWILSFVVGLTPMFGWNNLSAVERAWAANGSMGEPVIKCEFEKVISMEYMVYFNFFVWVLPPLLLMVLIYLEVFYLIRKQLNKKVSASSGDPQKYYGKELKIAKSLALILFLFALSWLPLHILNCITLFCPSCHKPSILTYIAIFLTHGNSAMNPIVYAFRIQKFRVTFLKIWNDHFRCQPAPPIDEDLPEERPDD
Description: Displacement of [3H]DPCPX from human adenosine A1 receptor expressed in CHO cell membrane at 1 uM preincubated for 4 hrs followed by [3H]DPCPX addition and measured after 0.5 hrs by radioligand displacement assay. Conditions: time 4.5 hrs.

For assay [6], the target named is T4, Adenosine receptor A1 (Homo sapiens). The assay can be described thus: Displacement of [3H]DPCPX from human adenosine A1 receptor expressed in CHO cell membrane at 1 uM and measured after 0.5 hrs by radioligand displacement assay.
The target in assay [7] is Adenosine receptor A2a (Homo sapiens) (UniProt P29274). Description: Displacement of [3H]ZM241385 from human adenosine A2A receptor expressed in HEK293 cell membrane at 1 uM and measured after 0.5 hrs by radioligand displacement assay.
Assay [8] has as its target T3, Adenosine receptor A2b. The assay can be described thus: Displacement of [3H]PSB-603 from human adenosine A2B receptor expressed in CHO cell membrane and measured after 0.5 hrs by radioligand displacement assay.
Assay [9] concerns the target T2, Adenosine receptor A3 (Homo sapiens). The assay can be described thus: Displacement of [3H]PSB-11 from human adenosine A3 receptor expressed in CHO cell membrane at 1 uM preincubated for 4 hrs followed by [3H]PSB-11 addition and measured after 0.5 hrs by radioligand displacement assay. Conditions: time 4.5 hrs.
The target in assay [10] is T1, Adenosine receptor A2b (Homo sapiens). Description: Displacement of [3H]PSB-603 from human adenosine A2B receptor expressed in CHO cell membrane assessed as covalent adduct formation at 1 uM preincubated followed by 4 times washing treatment and then with [3H]PSB-603 exposure by radioligand displacement assay. Summed up: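 CHO-spap-hA2BAR membranes (80 µg protein) were shaken 2 h at 25 °C with ligand, added as a 1 µM solution, in 0.1% CHAPS/50 mM Tris-HCl pH 7.4. The washed set was pelleted, resuspended and shaken 10 min at 25 °C, repeated three times; an unwashed set was kept for comparison. Both sets then had [3H]PSB-603 (1.5 nM solution) added for 2 h at 25 °C, with nonspecific binding set by 10 µM ZM241385. Filtration, then scintillation counting.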

On to `CCCn1c(=O)[nH]c2nc(-c3cccc(OS(=O)(=O)F)c3)[nH]c2c1=O`, for which the Activity amounted to 0% in assay [1]; 14% in assay [3]; 1% in assay [5]; 6% in assay [6]; 2% in [7]; 5% in assay [9]. The Ratio Ki in assay [2] was determined as 1.6. For the same compound, the pKi at Adenosine receptor A2b [4] is 7.15; on Adenosine receptor A2b [8], 6.85.
Turning to `CCCn1c(=O)c2[nH]c(-c3ccc(N=C=S)cc3)nc2n(CCC)c1=O`, the Activity in [1] was 39%; in assay [3], 48%; in assay [5], 92%; in assay [6], 77%; in assay [7], 40%; in assay [9], 96%. In addition, in assay [2], the Ratio Ki was found to be 7.7. Further, the pKi at Adenosine receptor A2b [4] was 8.49; on Adenosine receptor A2b [8], 7.62.
`CCCn1c(=O)c2[nH]c(-c3ccc(OS(=O)(=O)F)cc3)nc2n(CCC)c1=O`: the Activity in assay [1] came to 69%; in assay [3], 47%; in assay [5] it was 85%; in assay [6], 79%; in assay [7], 63%; in [9] it was 49%. In addition, the Ratio Ki in assay [2] was determined as 1. Further, the pKi was 7.29 on Adenosine receptor A2b [4] and 7.31 at Adenosine receptor A2b [8].
As for `CCCn1c(=O)[nH]c2nc(-c3cccc(N=C=S)c3)[nH]c2c1=O`, the Activity came out at 6% in [1]; 58% in assay [3]; 16% in [5]; 7% in assay [6]; 0% in [7]; 95% in [9]. The Ratio Ki in assay [2] was 74.3. Also, the figures for the pKi at Adenosine receptor A2b [4] and at Adenosine receptor A2b [8] were 8.55 and 6.96, respectively.
`CCCn1c(=O)c2[nH]c(-c3cccc(OS(=O)(=O)F)c3)nc2n(CCC)c1=O`: the Activity came out at 12% in assay [1]; 64% in assay [3]; 77% in assay [5]; 76% in [6]; 13% in assay [7]; 58% in assay [9]. In assay [2], the Ratio Ki amounted to 1.2. The figures for the pKi at Adenosine receptor A2b [4] and on Adenosine receptor A2b [8] were 6.28 and 6.25, respectively.
For `CCCn1c(=O)c2[nH]c(-c3cccc(N=C=S)c3)nc2n(CCC)c1=O`, the Activity is 34% in assay [1]; 89% in [3]; 96% in [5]; 73% in [6]; 47% in [7]; 100% in assay [9]. In [2], the Ratio Ki came to 19.3. The pKi at Adenosine receptor A2b [4] was 7.31; at Adenosine receptor A2b [8], 6.21.
Take `CCCn1c(=O)[nH]c2nc(-c3cccc(S(=O)(=O)F)c3)[nH]c2c1=O`: the Activity in assay [1] came to 6%; in assay [3], 14%; in assay [5], 36%; in assay [6], 6%; in assay [7], 20%; in assay [9], 10%. Besides, the Ratio Ki in [2] was 10.2. In addition, the pKi on Adenosine receptor A2b [4] was 7.88; at Adenosine receptor A2b [8], 6.88.
Turning to `CCCn1c(=O)[nH]c2nc(-c3ccc(OS(=O)(=O)F)cc3)[nH]c2c1=O`, the result in assay [10] was Active. Further, the Activity amounted to 24% in assay [1]; 8% in assay [3]; 12% in assay [5]; 17% in assay [6]; 35% in assay [7]; 8% in [9]. Also, the Ratio Ki in [2] is 2.2. The negative logarithm of the Ki (pKi) is 8.26 on Adenosine receptor A2b [4] and 7.93 at Adenosine receptor A2b [8].
As to `CCCn1c(=O)[nH]c2nc(-c3ccc(S(=O)(=O)F)cc3)[nH]c2c1=O`, the result in assay [10] was Active. The Activity in assay [1] is 43%; in [3], 7%; in [5], 41%; in [6], 29%; in [7] it was 52%; in assay [9], 9%. In addition, the Ratio Ki in assay [2] came out at 12.1. The pKi on Adenosine receptor A2b [4] was 9.17; on Adenosine receptor A2b [8] it was 8.10.
With `CCCn1c(=O)c2[nH]c(-c3cccc(S(=O)(=O)F)c3)nc2n(CCC)c1=O`, the Activity was found to be 23% in assay [1]; 30% in [3]; 61% in [5]; 52% in assay [6]; 19% in [7]; 43% in [9]. Moreover, the Ratio Ki in assay [2] was 7.1. In addition, the results for the negative-log Ki (pKi) at Adenosine receptor A2b [4] and on Adenosine receptor A2b [8] were 6.80 and 6.02, respectively.
On to `CCCn1c(=O)[nH]c2nc(-c3ccc(N=C=S)cc3)[nH]c2c1=O`, for which the Activity in [1] came out at 27%; in [3] it was 15%; in assay [5] it was 97%; in assay [6], 51%; in [7] it was 25%; in assay [9], 66%. Also, in [2], the Ratio Ki was 3.4. Also, the results for the pKi at Adenosine receptor A2b [4] and on Adenosine receptor A2b [8] were 9.18 and 8.67, respectively.
As for `CCCn1c(=O)c2[nH]c(-c3ccc(S(=O)(=O)F)cc3)nc2n(CCC)c1=O`, the Activity in assay [1] amounted to 55%; in assay [3] it was 12%; in assay [5], 69%; in assay [6] it was 61%; in assay [7], 54%; in [9], 5%. Further, the Ratio Ki in assay [2] was 27.3. Besides, the figures for the pKi on Adenosine receptor A2b [4] and on Adenosine receptor A2b [8] were 8.62 and 7.22, respectively.

A word on the pKi: it is the Ki on a negative log10 scale, so that one unit is a factor of ten. A higher pKi goes with a low Ki.
